# Results taken from ChEMBL document CHEMBL4602675, “The Marine Natural Product Manzamine A Inhibits Cervical Cancer by Targeting the SIX1 Protein” (J Nat Prod, 2020).
# Activity calls are given as the source filed them. No cut-off for these calls is given here.
# Columns and labels:
# SiHa [1] = assay: Induction of apoptosis in human SiHa cells assessed as apoptotic cells at 4 uM after 48 hrs by Annexin V-FITC/PI double staining based flow cytometric analysis (reference value: 6.4%); type: functional
# [2] = biological target: Protein E6 (human papillomavirus 18) (UniProt P06463); assay: Inhibition of Human papillomavirus type18 derived E6 in human HeLa cells assessed as increase in p21 protein expression at 2 to 4 uM after 48 hrs by Western blot analysis; type: cell-based
# Sequence of Protein E6 (human papillomavirus 18) (P06463 whole entry): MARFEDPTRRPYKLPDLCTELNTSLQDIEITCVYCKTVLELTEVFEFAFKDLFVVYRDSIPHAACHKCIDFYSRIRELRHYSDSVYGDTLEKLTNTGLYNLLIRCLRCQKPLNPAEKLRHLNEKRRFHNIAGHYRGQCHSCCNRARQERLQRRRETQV
# Procedure, shortened: (§1)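 Cells were seeded at 1 × 10^6 per 100 mm dish and treated next day with 2 or 4 μM for 48 h. They were trypsinised, PBS-washed and lysed in RIPA with protease inhibitors. Equal protein was run on SDS-PAGE and transferred to PVDF. Primary antibodies were used at 1:500, with BSA 3% for blocking and antibodies for CK2α, Rb and pRb, otherwise 5% milk in TBST. HRP secondary at 1:2000, chemiluminescence detection.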
# Ca-Ski [3] = assay: Cell cycle arrest in human CaSki cells assessed as increase in accumulation at G0/G1 phase at 4 uM incubated for 24 hrs by propidium iodide staining based flow cytometric analysis; type: functional
# Procedure, shortened: (§2)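 Cells in DMEM/10% FBS at 37 °C, 5% CO2 were given 4 μM for 24, 48 or 72 h, with DMSO as control. After trypsinization they were fixed in chilled 70% ethanol on ice for 30 min, treated with RNase A (1 mg/mL) for 30 min at room temperature, and stained with PI (20 μg/mL). At least 10 000 events were read by flow cytometry to give sub-G1, G0/G1, S and G2/M fractions; mean ± SEM.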
# SiHa [4] = assay: Cell cycle arrest in human SiHa cells assessed as accumulation at G2/M phase at 4 uM after 72 hrs by propidium iodide staining based flow cytometric analysis (reference value: 18%); type: functional
# Procedure, shortened: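 Cells in DMEM with 10% FBS, 2 mM L-glutamine, pen-strep, 37 °C, 5% CO2; seeded and left overnight, then treated at 4 μM with DMSO as control. Harvested by trypsin at 24, 48 or 72 h, fixed in chilled 70% ethanol 30 min on ice, RNase A (1 mg/mL) 30 min at room temperature, PI (20 μg/mL). Flow cytometry, ≥10 000 events, G0/G1, S, G2/M fractions; mean ± SEM.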
# Ca-Ski [5] = assay: Induction of apoptosis in human CaSki cells assessed as viable cells at 4 uM after 48 hrs by Annexin V-FITC/PI double staining based flow cytometric analysis (reference value: 81.6%); type: functional; details: read-out: Activity
# C-33-A [6] = assay: Cell cycle arrest in human C33A cells assessed as accumulation at Sub G1 phase at 4 uM after 24 hrs by propidium iodide staining based flow cytometric analysis (reference value: 0.7%); type: functional; procedure, shortened: as §2
# Ca-Ski [7] = assay: Effect on total-Rb in human CaSki cells assessed decrease in Rb protein level at 2 to 4 uM after 48 hrs by Western blot analysis; type: ADME, cell-based; procedure, shortened: as §1
# C-33-A [8] = assay: Induction of apoptosis in human C33A cells assessed as necrotic cells at 4 uM after 48 hrs by Annexin V-FITC/PI double staining based flow cytometric analysis (reference value: 1.9%); type: functional
# Ca-Ski [9] = assay: Cell cycle arrest in human CaSki cells assessed as accumulation at G0/G1 phase at 4 uM after 72 hrs by propidium iodide staining based flow cytometric analysis (reference value: 77.6%); type: functional
# Ca-Ski [10] = assay: Cell cycle arrest in human CaSki cells assessed as accumulation at G2/M phase at 4 uM after 24 hrs by propidium iodide staining based flow cytometric analysis (reference value: 27.4%); type: functional; procedure, shortened: as §2
# SiHa [11] = assay: Induction of apoptosis in human SiHa cells assessed as late apoptotic cells at 4 uM after 48 hrs by Annexin V-FITC/PI double staining based flow cytometric analysis (reference value: 2.3%); type: functional
# [12] = biological target: Protein E6 (human papillomavirus 18) (UniProt P06463); assay: Inhibition of Human papillomavirus type18 derived E6 in human HeLa cells assessed as increase in p53 protein expression at 2 to 4 uM after 48 hrs by Western blot analysis; type: cell-based; procedure, shortened: as §1
# SiHa [13] = assay: Induction of apoptosis in human SiHa cells assessed as early apoptotic cells at 4 uM after 24 hrs by Annexin V-FITC/PI double staining based flow cytometric analysis (reference value: 5.4%); type: functional
# [14] = biological target: T1, Protein E7 (Human papillomavirus 16) (UniProt P03129); assay: Inhibition of Human papillomavirus type16 derived E7 in human CaSki cells assessed as decrease in phosphorylation of Rb at 2 to 4 uM after 48 hrs by Western blot analysis; type: cell-based; details: Ca-Ski; procedure, shortened: as §1
# T1 sequence (whole entry): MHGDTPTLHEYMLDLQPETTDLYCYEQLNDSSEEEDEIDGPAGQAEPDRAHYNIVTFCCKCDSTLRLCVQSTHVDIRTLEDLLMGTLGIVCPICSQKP
# Ca-Ski [15] = assay: Cell cycle arrest in human CaSki cells assessed as accumulation at G0/G1 phase at 4 uM after 24 hrs by propidium iodide staining based flow cytometric analysis (reference value: 56%); type: functional; procedure, shortened: as §2
# [16] = biological target: Casein kinase II subunit alpha (Homo sapiens) (UniProt P68400); assay: Potency index, ratio for inhibition activity of apigenin to test compound for inhibition of CK2alpha in human SiHa cells after 48 hrs by Western blot analysis; type: cell-based
# Sequence of Casein kinase II subunit alpha (Homo sapiens) (P68400 whole entry, looked up): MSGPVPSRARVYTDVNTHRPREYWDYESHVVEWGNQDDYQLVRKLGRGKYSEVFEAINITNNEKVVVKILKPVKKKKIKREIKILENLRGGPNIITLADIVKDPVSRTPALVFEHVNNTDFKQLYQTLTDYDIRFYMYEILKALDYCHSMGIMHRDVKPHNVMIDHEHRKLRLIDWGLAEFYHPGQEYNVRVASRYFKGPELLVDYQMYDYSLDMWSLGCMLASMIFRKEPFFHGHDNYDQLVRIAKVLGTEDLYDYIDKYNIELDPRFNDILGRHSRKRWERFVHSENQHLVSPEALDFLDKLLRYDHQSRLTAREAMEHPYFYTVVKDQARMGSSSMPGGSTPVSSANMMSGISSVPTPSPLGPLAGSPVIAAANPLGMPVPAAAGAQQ
# Procedure, shortened: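 Cells plated at 1 × 10^6 per 100 mm dish and treated next day for 48 h with test compound (2 or 4 μM) or apigenin (10, 20 or 40 μM). RIPA lysates with protease inhibitors; equal protein loaded for SDS-PAGE, then PVDF transfer. Blocked in 5% milk/TBST (3% BSA for CK2α); anti-SIX1 or anti-CK2α 1:500, HRP secondary 1:2000; chemiluminescent detection.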
# [17] = biological target: T1, Protein E7 (Human papillomavirus 16); assay: Inhibition of Human papillomavirus type16 derived E7 in human SiHa cells assessed as decrease in cyclin-D1 protein expression at 2 to 4 uM after 48 hrs by Western blot analysis; type: cell-based; procedure, shortened: as §1
# C-33-A [18] = assay: Cell cycle arrest in human C33A cells assessed as increase in p21 protein expression at 2 to 4 uM after 48 hr by Western lot analysis; type: functional, cell-based
# Procedure, shortened: (§3)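 Western blot. 1 × 10^6 cells were seeded per 100 mm dish and exposed the next day to 2 or 4 μM for 48 h. Cells were trypsinized and lysed in RIPA buffer with protease inhibitors. Equal protein was run on SDS-PAGE and transferred to PVDF, which was blocked in 5% milk/TBST. Anti-p53 and anti-p21 (also GAPDH) were used at 1:500 and HRP secondary at 1:2000; chemiluminescent detection.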
# C-33-A [19] = assay: Cell cycle arrest in human C33A cells assessed as increase in p53 protein expression at 2 to 4 uM after 48 hr by Western lot analysis; type: functional, cell-based; procedure, shortened: as §3
# C-33-A [20] = assay: Inhibition of colony formation in human C33A cells at 2 to 4 uM afer 1 week by crystal violet staining based assay; type: functional, cell-based
# Procedure, shortened: (§4)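 Cells were grown in DMEM with 10% FBS, seeded at 1 × 10^3 cells/ml in six-well plates, incubated overnight, then exposed to 2 or 4 μM at 37 °C under 5% CO2 for one week. Colonies were fixed with 4% paraformaldehyde, stained with 0.5% crystal violet and photographed.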
# Ca-Ski [21] = assay: Inhibition of colony formation in human CaSki cells at 2 to 4 uM afer 1 week by crystal violet staining based assay; type: functional, cell-based; procedure, shortened: as §4
structure (smiles),measurement,setting,value
O[C@]12C=C(c3nccc4c3[nH]c3ccccc34)[C@@H]3CCN(CCCC/C=C\CC1)C[C@@]31C[C@@H]3/C=C\CCCCN3[C@H]12 [MANZAMINE A],Activity,SiHa [1],33.6%
same,inhibition,[2],inactive
same,fold change (FC),Ca-Ski [3],1.4
same,Activity,SiHa [4],12.7%
same,viability at 4 µM,Ca-Ski [5],76.9%
same,Activity,C-33-A [6],1.8%
same,Activity,Ca-Ski [7],Toxic
same,Activity,C-33-A [8],11.1%
same,Activity,Ca-Ski [9],81.7%
same,Activity,Ca-Ski [10],15.2%
same,Activity,SiHa [11],4.2%
same,inhibition,[12],Active
same,Activity,SiHa [13],13.7%
same,inhibition,[14],Active
same,Activity,Ca-Ski [15],77.6%
same,Ratio,[16],10
same,inhibition,[17],Active
same,Activity,C-33-A [18],inactive
same,Activity,C-33-A [19],inactive
same,inhibition,C-33-A [20],Active
same,inhibition,Ca-Ski [21],Active
